Measurements published in the EternaBench riboswitch data.

Test system: MS2 coat protein
Experiment: apparent Kd, MS2 coat protein; higher = weaker binding; RNA-MaP array; FMN 200 µM where present
How it was run: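 The titrant was SNAP-549-labelled MS2 coat protein, run from 0.7 or 1.5 nM in doubling steps to 3 µM. It was applied to designs transcribed by stalled E. coli RNA polymerase on Illumina sequencing-chip clusters, without ligand first and then with constant ligand, in 100 mM Tris-HCl pH 7.5, 80 mM KCl, 4 mM MgCl2, BSA, DTT, yeast tRNA and Tween-20. The apparent Kd is the median of filtered per-cluster binding-curve fits, with green signal normalised to red-channel RNA signal and control-cluster median Fmax.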

[1] = designed as: OFF switch for flavin mononucleotide, no ligand
[2] = ligand present: flavin mononucleotide, designed as: OFF switch for flavin mononucleotide
[3] = designed as: ON switch for flavin mononucleotide, no ligand
[4] = ligand present: flavin mononucleotide, designed as: ON switch for flavin mononucleotide

Row | Sequence | apparent Kd [1] | apparent Kd [2] | apparent Kd [3] | apparent Kd [4]
1 | GCCCUCUCUGAGGAUAUUAUCUGGUUCGAUUGAUAAGAAGGCAGUACAUGAGGAUCACCCAUGUGGUUCGUUUG | 109 nM | 303 nM | – | –
2 | UUGGACGUCGUAGGAUAUGUAGGAUAUUCCCACAUGAGGAUCACCCAUGUUGACAUGGAAGAAGGACAGAAGGACGAUGUCCAU | – | – | 4.05 nM | 3.47 nM
3 | CCCUGAUUGAGAGGUAGGAGUGGUAGAAGGCGACCGGUGCCAGAUGACAUGAGGAUCACCCAUGUCGAGGAUAUACCACAGAAU | 6.7 nM | 12.2 nM | – | –
4 | AACGUGUGAGGAUAUGCACGAGUGACAGGGAGGCUGUCACAGCAGAAGGUACAUGAGGAUCACCCAUGUGAAAU | 24.9 nM | 20.6 nM | – | –
5 | GGACCGCGCAGAAUUGGCGGCCGGCAGGAUAUGACAUGAGGAUCACCCAUGUGAACUCCAUUGGGUCAGAAGGGCCACGACACA | 21.1 nM | 66.8 nM | – | –
6 | CUCAUGUAAGGAUAUCAGUAGUAAAAAAAUAAAAUUACUACUGAGAAGGUACAUGAGGAUCACCCAUGUCCUUG | 38.8 nM | 21.6 nM | – | –
7 | GAUUGACAUGAGGAUCACCCAUGUGAGGAUAUCGGCUGGACCGUGUUGGCUUCCGUUUCGAGAAGGCGCAUAGG | 26.1 nM | 48.3 nM | – | –
8 | UAUACACAUGAGGAUCACCCAUGUGAGGAUAUGUACAACAACCCGACGGUGUUGUUGUACAGAAGGCACAAAUA | 80.2 nM | 59.8 nM | – | –
9 | UGCGGAAGAGGAUAUACGUAGAAAUAGAUUCAUGUAAAACUACAUGAGGAUCACCCAUGUAGAAGGCUUUCGCU | 24.8 nM | 232 nM | – | –
10 | AGCCCGGGAGGAUAUCCAAUAUAUGACAUGAGGAUCACCCAUGUUUCCACUCGUACCUCCGGAGAAGGCCCGGCGA | 19.7 nM | 19.4 nM | – | –
11 | UUUGCAACAUGAGGAUCACCCAUGUAGGAUAUCGCUAUUGUAAUCAUGAAACAUGAUUACAAUAGCGAGAAGGACAUAUGCGGG | 44.4 nM | 35 nM | – | –
12 | GCUGCAUAGGCAGGAUAUGCAAAAAACGAUGCAAAGCAUCGAAAAAAAACAUGAGGAUCACCCAUGUAGAAGGGCCUGUGCAGU | 22.6 nM | 20.8 nM | – | –
13 | AAUAUGUUGCAGAAGGUUAUAUUUAUUUAGUACCUCAUGACAUGAGGAUCACCCAUGUUAAUGUUGAAGGAUAUGCAAUAUAUU | 14.1 nM | 13.6 nM | – | –
14 | GUCAAGUGAGGAUAUGAUUGUACGGCAGACUAGCGUCUGCAUCAGAAGGCACAUGAGGAUCACCCAUGUUUGUC | 19.1 nM | 16.9 nM | – | –
15 | AAGAAGUGAGGAUAUGCUGACAAUAUGAAGACUUGAGGUAUGCAGAAGGCACAUGAGGAUCACCCAUGUAAGAA | 30 nM | 29.7 nM | – | –
16 | GGACAUUUACAGAAGGGCAAGUUGGAUCGCGGAUAACGCGAUCCGACUUGCAGGAUAUGUUGAACAUGAGGAUCACCCAUGUCU | – | – | 7.99 nM | 8.52 nM
17 | CGGUUAUAUCGAGGAUAUAAGUCUAGGACAUGAGGAUCACCCAUGUAUGUCUUAGAAGGCGAUAUAACCAGCCUGUUACAGGCA | – | – | 29.3 nM | 6.32 nM
18 | GCUGGACGAGGAUAUACAUAACGUGCUUCGGCACGAGAUCUACAUGAGGAUCACCCAUGUAGAAGGUGUCCAGC | 13.7 nM | 16.2 nM | – | –
19 | GCAGCUAAUGCAGGAUAUCAGCACGUGUAGUGCUGAGAAGGGCACAUGAGGAUCACCCAUGUGAUCAAUUAAUCUUAAUGCUGC | 17.3 nM | 54.5 nM | – | –

Row | Sequence | apparent Kd [1] | apparent Kd [2] | apparent Kd [3] | apparent Kd [4]
20 | UGUAUGGACAGAGGAUAUACGGCUAGGAGAUACUAGCUACUAUUCCUCACAUGAGGAUCACCCAUGUAGAAGGCUGUCCAUACU | 18 nM | 145 nM | – | –
21 | CGGGAGUCAGGAUAUACGAACAUGUCGCCAGAUGUCAAGGUACAUGAGGAUCACCCAUGUAGAAGGGAGGAGAU | 80.6 nM | 72.7 nM | – | –
22 | UGGUACUAGGGAGGAUAUGGGAAGAUACAUGAGGAUCACCCAUGUUUAAGAAUGCCGAGAGGCAACUAGAAGGCCCAAGUACCU | – | – | 425 nM | 18.6 nM
23 | GCUAGUAUUGCAGGAUAUUGUAAUUUAUUAUUUCAAGAAGGGCAUUACAUGAGGAUCACCCAUGUCAUCCUAUGGUUUACUAGC | 9.2 nM | 19.9 nM | – | –
24 | GUAGCAUACCGAGGAUAUUCAGGGCGUAAAUAAACAUGAGGAUCACCCAUGUGGCGAAAGCCUAGGGAGAAGGCGGAAUGCUAC | – | – | 17.1 nM | 16.8 nM
25 | UAAAGACAUGAGGAUCACCCAUGUGAGGAUAUCGGAGGUGACGGAGCGUCGAGUUCGGCGAGAAGGCGCAGGAA | 81 nM | 53.9 nM | – | –
26 | GGUACCUUCACAGGAUAUGCUAUGGUUUCCGUAGCAGAAGGGUGAUACAUGAGGAUCACCCAUGUGGUGCCAGGGCGUGAGCCC | – | – | 387 nM | 293 nM
27 | UCUGUAGGAAUACAGACGAAGUGGCCAGAAGGUGAAUGCCACAUGAGGAUCACCCAUGUUUCGAUCAAGGAUAUGGUUUCUCAC | – | – | 312 nM | 79.8 nM
28 | AUUUUGUCAGGAUAUGAUUAGUAGGAUGAGAGUGCUACUACUUAGAAGGGACAUGAGGAUCACCCAUGUAUUCC | 16.8 nM | 20 nM | – | –
29 | AUGCUAGUGUGAGGAUAUUAGACAUGAGGAUCACCCAUGUGUAAGAUCAUGACGAUCACGCAUGAUAAGAAGGUACAUUAGCAU | 54.6 nM | 99.7 nM | – | –
30 | GCAUAUGUCGUCUACAUGAGGAUCACCCAUGUUGAUAAACAUGAGGAUAUUGAUAAGAAUUGUAUCGAGAAGGUAUGUAGGUGC | – | – | 258 nM | 347 nM
31 | GUGGUCAGACAUGAGGAUCACCCAUGUGGAAUAAAUAAGGCAUAGGAUAUGAAAUAUAGGAUAUAUCAGAAGGAUGGGUUGGUG | – | – | 164 nM | 191 nM
32 | GUAAUUAUAUAGGAUAUCGAUUUUAUUAUUUAACGAGAAGGAUGAACAUGAGGAUCACCCAUGUGGUAUCAUGG | 164 nM | 177 nM | – | –
33 | GUAUCGUAUGUGAGGAUAUAUUAAACCUUGGAUUUGUAGAAGGCACAUGAGGAUCACCCAUGUCCUAGUGGUCC | 29.4 nM | 33.3 nM | – | –
34 | CACCGUUAGCGAGGAUAUCGUACAUGAGGAUCACCCAUGUAAUAAAUGAGAAUUUCGGAUGUAUGCGAGAAGGCGCGAAUCGGC | 52.9 nM | 40.6 nM | – | –
35 | UUAGGUCGAAACAUGAGGAUCACCCAUGUGUUAUAAUUAAUAUAGGAUAUGUUUAUACUUUUUGGGCAGAAGGAUGAUAUUGCU | – | – | 21.2 nM | 17.9 nM
36 | AAAUGGGCGUAGGAUAUGAGAUGGUCUAGCAGCUCAGAAGGACGCACAUGAGGAUCACCCAUGUGAUCGGACUA | – | 224 nM | – | –
37 | UUAUUGUGAGGAUAUCCAAUAUAUGACAUGAGGAUCACCCAUGUUUCCACUCGUACCUCCGGAGAAGGCACAGUUU | 31.2 nM | 24.1 nM | – | –
38 | GGUUGGCAGCUAGGAUAUGGGCGGUCACAUGAGGAUCACCCAUGUCAACAUCAAAACCAGAUUAACCAGAAGGAGCUGCGGGUU | – | – | 14.8 nM | 87.7 nM

Row | Sequence | apparent Kd [1] | apparent Kd [2] | apparent Kd [3] | apparent Kd [4]
39 | UGUGUGAGACAGGAUAUGCUGGAUGAGAGGCGGGUAGAAGGGUCUACAUGAGGAUCACCCAUGUGGCCGGUUGG | 17 nM | 16.9 nM | – | –
40 | GUGGUCAGACAUGAGGAUCACCCAUGUGGAAUAAAUAAGGAGAAGGAUAUUCAAUAUAGGAUAUAGAAGAAGGUCUGGUUGGUG | – | – | 73.7 nM | 82.7 nM
41 | CGAUGUUGUGUCAGGAUAUGCGUUGCGAAAGCAAUGUAGAAGGGACAUGAGGAUCACCCAUGUUCUAACCAUCG | 12.4 nM | 15.8 nM | – | –
42 | GGAUGCAAAGAGAAGGGCUACUGGUUGAAACCUGCGGCCUCUGGAACAUGAGGAUCACCCAUGUAGCAGGAUAUCUUUACGUCA | 173 nM | 39.4 nM | – | –
43 | AAUGUGUGUCGAGGAUAUAUAACAUGACAACAAACACAUACAUGAGGAUCACCCAUGUCCCAUGUAUAGAAGGCGAUAUAUAUA | – | – | 310 nM | 1120 nM
44 | AUUUAGUGCGAGAAGGCGUGGUCACAUGAGGAUCACCCAUGUCAGUACACGAGGAUAUCGAUUCACUGUGUUAAUACAAGUGAC | – | – | 77.9 nM | 6.68 nM
45 | UCGGGCGUAGGAUAUGCUAUCACGGACAUGAGGAUCACCCAUGUCAGAUGUCCGGGCGAGGCAGAAGGGCGGUUUU | 74.1 nM | 120 nM | – | –
46 | UAGGUUUGUAGUUACAUCCCUACACAGGAUAUGGGUAGUUACAUGAGGAUCACCCAUGUUCGAACUCAGAAGGGUGGAUCGUUA | – | – | 170 nM | 13.8 nM
47 | AGAAAACAUGAGGAUCACCCAUGUGAGGAUAUCGAUGUCCAAGGCCGGGUGCGGGACUCGAGAAGGCACUUGGA | 76.9 nM | 32.3 nM | – | –
48 | AGUAUGCAGCAGGAUAUCGAUCCGCAGUAUGAUCGAGAAGGGCUGACAUGAGGAUCACCCAUGUGCGUCCUAGG | 40.1 nM | 167 nM | – | –
49 | GGGCUCGGUGUGAGGAUAUGCUCGGGUAAAUCUGGGUAGAAGGCACAUGAGGAUCACCCAUGUAAGCUGGGUCU | 33.9 nM | 33.9 nM | – | –
50 | CAGGUAGACUGAGGAUAUACAAUAAAGACCUAGUCUAUCUAGGUCUUCACAUGAGGAUCACCCAUGUAGAAGGCAGUCUGCCUG | 19.1 nM | 38.5 nM | – | –
51 | ACCGGGUGUCACGUAUUACCGACAUGAGGAUCACCCAUGUAGGAGGAUAUGCAGACCGACAUAAAGCAGAAGGCCUACGUUUUC | 6.72 nM | 35.8 nM | – | –
52 | ACAUGAGGAUCACCCAUGUGACAAGAAUGGCUGAUACAGAGACAGGAUAUAGGUGCAUAUCUAACCUAGAAGGGUCAUGACUGG | 35.2 nM | 31.9 nM | – | –
53 | UAAAAGUGAGGAUAUACAUUAAGGUAAGUCCGGAUGCGAAGACAUGAGGAUCACCCAUGUAGAAGGCACACAAA | 32.1 nM | 146 nM | – | –
54 | UCAUUAUAAAUCCAUCAUAACUACAUGAGGAUCACCCAUGUGCAGGAUAUCGAUGGUUUAACUAUCGAGAAGGGCAUUUACAGA | 47.8 nM | 146 nM | – | –
55 | CGUUAAUAUCGAGGAUAUGUCUAGACACAUGAGGAUCACCCAUGUAUGUGUAUAGAAGGCGAUAUUAACAGCAUGUUACAUGCC | – | – | 45.5 nM | 16.3 nM
56 | UGUGCGUAUGUGAGGAUAUGCUGGUCCUUGGAUCAGCAGAAGGCACAUGAGGAUCACCCAUGUGGUGUCGUACG | 114 nM | 185 nM | – | –
